Entries after “also recorded” stand apart in the source; their conditions may differ.
What was measured:
[1] = biological target: P2Y1 receptor; settings: competitive antagonist of the P2Y1 receptor; cited from earlier work
[2] = system: human platelets; experiment: ADP-induced aggregation of human washed platelets; assay type: cell-based; settings: 1 μM, ADP 5 μM
Summary of the method: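 Washed human platelets: donor blood spun 175×g, 15 min, 37 °C; platelet-rich plasma spun 1570×g, 15 min; pellet washed twice in Tyrode's (pH 7.3, 0.35% human serum albumin); resuspended 3×10^5/μL with 0.02 U/mL apyrase, kept at 37 °C. Extent measured as maximum curve height above baseline.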

[3] = biological target: hP2Y1 receptor (Homo sapiens, UniProt P47900); experiment: [125I]MRS2500 radioligand binding at hP2Y1 receptor in Sf9 insect cell membranes; settings: for binding to the P2Y1 receptor (in words): [125I]MRS2500 binding; for fold weaker in binding than shortest homologue 20: comparison of Ki values
hP2Y1 receptor, sequence (P47900 whole entry): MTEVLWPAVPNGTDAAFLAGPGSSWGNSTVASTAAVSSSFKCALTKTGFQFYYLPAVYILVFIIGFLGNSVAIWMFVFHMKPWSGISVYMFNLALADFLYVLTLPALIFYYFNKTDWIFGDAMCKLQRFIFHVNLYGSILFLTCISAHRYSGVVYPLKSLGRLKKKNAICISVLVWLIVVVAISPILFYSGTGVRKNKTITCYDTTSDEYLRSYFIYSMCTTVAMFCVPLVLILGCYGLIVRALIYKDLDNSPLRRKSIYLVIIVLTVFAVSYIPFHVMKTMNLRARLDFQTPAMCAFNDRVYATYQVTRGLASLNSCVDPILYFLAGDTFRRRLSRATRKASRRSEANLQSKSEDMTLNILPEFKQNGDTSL

CNc1ncnc2c1ncn2[C@H]1C[C@H](OP(=O)(O)O)[C@@H](COP(=O)(O)O)O1 [Compound 1, N^6-methyl-2′-deoxyadenosine-3′,5′-bisphosphate]
Kb [1]: 102 nM

CNc1nc(I)nc2c1ncn2[C@H]1C[C@H](OP(=O)(O)O)[C@]2(COP(=O)(O)O)C[C@H]12 [Compound 2, (1′R,2′S,4′S,5′S)-4-(2-iodo-6-methylamino-purin-9-yl)-1-[(phosphato)-methyl]-2-(phosphato)-bicyclo[3.1.0]hexane]
inhibition of platelet aggregation (in words) [2]: completely inhibited aggregation

CNc1nc(C#CCCCC(=O)NCCNC(=O)CCCCCNC(=O)CCCCC2SCC3NC(=O)NC32)nc2c1ncn2[C@H]1C[C@H](OP(=O)(O)O)[C@]2(COP(=O)(O)O)C[C@H]12 (stereo partly drawn) [Compound 18, (1'R,2'S,4'S,5'S)-4-{2-[6-(6-Oxo-6-(2-(6-(5-(2-oxohexahydro-1H-thieno[3,4-d]imidazol-4-yl)pentanamido)hexanamido)ethylamino)hex-1-ynyl)]-6-methylaminopurin-9-yl}-1-[(phosphato)-methyl]-2-(phosphato)-bicyclo[3.1.0]hexane]
binding to the P2Y1 receptor (in words) [3]: more potent in binding than the shorter analogue 17

CNc1nc(C#CCCCCc2cn(CCNC(C)=O)nn2)nc2c1ncn2[C@H]1C[C@H](OP(=O)(O)O)[C@]2(COP(=O)(O)O)C[C@H]12 [Compound 22, (1'R,2'S,4'S,5'S)-4-{2-[(6-(2-Acetamidoethyl)-1H-1,2,3-triazol-4-yl)-hex-1-yn-1-yl]-6-methylaminopurin-9-yl}-1-[(phosphato)-methyl]-2-(phosphato)-bicyclo[3.1.0]hexane]
fold weaker in binding than shortest homologue 20 [3]: 20 – 30 fold

CNc1nc(C#CCCCCCc2cn(CCNC(C)=O)nn2)nc2c1ncn2[C@H]1C[C@H](OP(=O)(O)O)[C@]2(COP(=O)(O)O)C[C@H]12 [Compound 23, (1'R,2'S,4'S,5'S)-4-{2-[(7-(2-Acetamidoethyl)-1H-1,2,3-triazol-4-yl)-hept-1-yn-1-yl]-6-methylaminopurin-9-yl}-1-[(phosphato)-methyl]-2-(phosphato)-bicyclo[3.1.0]hexane]
fold weaker in binding than shortest homologue 20 [3]: 20 – 30 fold

(1'R,2'S,4'S,5'S)-4-{2-[(6-(6-(4-(Fluorosulfonyl)phenethylamino)-6-oxohex-1-ynyl)]-6-methylaminopurin-9-yl}-1-[(phosphato)-methyl]-2-(phosphato)-bicyclo[3.1.0]hexane [Compound 19]
binding to the P2Y1 receptor (in words) [3]: not appreciably potent; also recorded: weak in binding

(1'R,2'S,4'S,5'S)-4-{2-[(6-(6-Oxo-6-(2-(5-(2-oxohexahydro-1H-thieno[3,4-d]imidazol-4-yl)pentanamido)ethylamino)hex-1-ynyl)-1-propynyl]-6-methylaminopurin-9-yl}-1-[(phosphato)-methyl]-2-(phosphato)-bicyclo[3.1.0]hexane [Compound 17]
binding to the P2Y1 receptor (in words) [3]: weak in binding
